Measurements as given in publication PMC7511286 (European Journal of Drug Metabolism and Pharmacokinetics, 2020).
Entries after “also recorded” stand apart in the source; their conditions may differ. Marks after values point to notes of the source that are not given here.

Tests used:
[1] = SAD study: single ascending oral dose pharmacokinetics; type: in vivo, human; details: for CL/F: geometric mean (geometric %CV)
Outline: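 Healthy males (n = 6 per group) took oral tablets either fasted (10 h overnight fast, continued 4 h) or 30 min after starting a standardized breakfast. Periods were separated by at least 14 days of washout. Plasma was sampled pre-dose to 168 h; urine was collected 24 h pre-dose and 24 h post-dose. LC-MS/MS used ESI−, LLOQ 0.1 μg/ml. CL/F = dose/AUC0–∞; Vz/F = CL/F/λz; values are geometric means.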

[2] = MAD study: multiple ascending oral dose pharmacokinetics; type: in vivo, human
Outline: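 Healthy males took oral tablets once daily for 14 days after an overnight fast of at least 8 h, continued 1 h on profile days. Plasma was sampled 0.5–24 h after the day 0 dose, as troughs, and 0.5–72 h after the day 13 dose. LC-MS/MS used ESI−, LLOQ 0.1 μg/ml. AUC was by linear-log trapezoid. CL/F = dose/AUC0–24; RAAUC = AUC0–24 (day 13–14)/AUC0–24 (day 0–1).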

[3] = single oral 10 mg, fed vs fasted
[4] = Day 13, 30 mg once daily, n = 12, geometric mean (geometric %CV)
[5] = Day 13, 40 mg once daily, n = 12, geometric mean (geometric %CV)
[6] = Day 13, 50 mg once daily not pre-dosed, n = 8, geometric mean (geometric %CV)
[7] = Day 13, 50 mg once daily pre-dosed, n = 8, geometric mean (geometric %CV)
[8] = Day 13–14 / Day 0–1, 30 mg once daily, n = 12, geometric mean (geometric %CV)

SMILES: COc1cccc(-c2ccc(NC(=O)C3=C(C(=O)O)CCC3)c(F)c2)c1 [IMU-838, vidofludimus calcium]
- accumulation ratio regarding exposure expected following multiple daily dosing ([1]; based on single-dose pharmacokinetics): ~2
- urine samples with concentration below the LLOQ ([1]; single oral 10 mg): all samples
- effect of food on pharmacokinetics ([1]; single oral 10 mg, fasted vs fed): Food did not impact the pharmacokinetics; also recorded: no detrimental effect of food intake
- CL/F ([1]; single oral 10 mg, fasted, n = 6): 4.064 (15.9) ml/min
- blood exposure higher after fed administration compared with fasted [1, 3]: about 32%
- geometric mean Cmax higher after fed compared with fasted [1, 3]: about 23%
- CL/F ([1]; single oral 10 mg, fed, n = 6): 3.090 (25.5) ml/min
- urine samples with concentration below the LLOQ ([1]; single oral 20 mg): four of six samples
- CL/F ([1]; single oral 20 mg, fasted, n = 6): 4.218 (17.2) ml/min
- CL/F ([1]; single oral 30 mg, fasted, n = 6): 3.633 (29.3) ml/min
- CL/F ([1]; single oral 40 mg, fasted, n = 5): 3.480 (21) ml/min
- dose dependence of plasma pharmacokinetics ([1]; single oral 10 to 40 mg, fasted): dose-linear
- fraction of administered dose excreted in urine during single 24 h period ([1]; single oral 30 and 40 mg): more than 1%
- Cmax ([2]; Day 0, 30 mg, n = 12, geometric mean (geometric %CV)): 3.979 (39.5) μg/ml
- Cmax ([2]; Day 0, 40 mg, n = 12, geometric mean (geometric %CV)): 5.805 (32.3) μg/ml
- Cmax ([2]; Day 0, 50 mg not pre-dosed, n = 8, geometric mean (geometric %CV)): 5.016 (51.1) μg/ml
- AUC0–t [2, 4]: 188.554 (30.3) μg·h/ml
- CL/F [2, 4]: 4.985 (25.0) ml/min
- Cmax [2, 4]: 6.543 (25.8) μg/ml
- AUC0–t [2, 5]: 284.959 (25.3) μg·h/ml
- CL/F [2, 5]: 4.201 (22.6) ml/min
- Cmax [2, 5]: 10.911 (20.2) μg/ml
- CL/F ([2]; Day 13, 50 mg once daily all, n = 16, geometric mean (geometric %CV)): 5.008 (20.9) ml/min
- AUC0–t [2, 6]: 310.301 (32.7) μg·h/ml
- CL/F [2, 6]: 4.982 (27.3) ml/min
- Cmax [2, 6]: 10.841 (21.5) μg/ml
- AUC0–t [2, 7]: 304.154 (16.1) μg·h/ml
- CL/F [2, 7]: 5.034 (14.1) ml/min
- Cmax [2, 7]: 10.725 (20.1) μg/ml
- RAAUC (accumulation ratio for AUC0–24) [2, 8]: 1.958 (24.4)
- RACmax (accumulation ratio for Cmax) [2, 8]: 1.644 (37.6)
- RAAUC (accumulation ratio for AUC0–24) ([2]; Day 13–14 / Day 0–1, 40 mg once daily, n = 9, geometric mean, geometric %CV 23.1): 2.077^e (23.1)
- RACmax (accumulation ratio for Cmax) ([2]; Day 13–14 / Day 0–1, 40 mg once daily, n = 12, geometric mean (geometric %CV)): 1.880 (30.1)
- AUC(0-t) ([2]; male, human, plasma, oral, 30 mg, AUC0–24, Day 0, 30 mg, n = 12, geometric mean (geometric %CV)): 51200 ng·h/mL
- AUC(0-t) ([2]; male, human, plasma, oral, 30 mg, AUC0–t, geometric mean, Day 0, 30 mg): 51100 ng·h/mL
- Cmax ([2]; male, human, plasma, oral, 30 mg, Cmax, Day 0, 30 mg, n = 12, geometric mean (geometric %CV)): 3980 ng/mL
- Tmax ([2]; male, human, plasma, oral, 30 mg, tmax, Day 0, 30 mg, n = 12, median (minimum–maximum)): 3 h
- AUC(0-t) ([2]; male, human, plasma, oral, 40 mg, AUC0–t, geometric mean, Day 0, 40 mg): 71700 ng·h/mL
- Cmax ([2]; male, human, plasma, oral, 40 mg, Cmax, Day 0, 40 mg, n = 12, geometric mean (geometric %CV)): 5810 ng/mL
- Tmax ([2]; male, human, plasma, oral, 40 mg, tmax, Day 0, 40 mg, n = 12, median (minimum–maximum)): 3 h
- AUC(0-t) ([2]; male, human, plasma, oral, 50 mg, AUC0–24, Day 0, 50 mg not pre-dosed, n = 8, geometric mean (geometric %CV)): 67100 ng·h/mL
- AUC(0-t) ([2]; male, human, plasma, oral, 50 mg, AUC0–t, geometric mean, Day 0, 50 mg not pre-dosed): 66700 ng·h/mL
- Cmax ([2]; male, human, plasma, oral, 50 mg, Cmax, Day 0, 50 mg all, n = 16, geometric mean (geometric %CV)): 6040 ng/mL
- Cmax ([2]; male, human, plasma, oral, 50 mg, Cmax, Day 0, 50 mg not pre-dosed, n = 8, geometric mean (geometric %CV)): 5020 ng/mL
- Cmax ([2]; male, human, plasma, oral, 50 mg, Cmax, Day 0, 50 mg pre-dosed, n = 8, geometric mean (geometric %CV)): 7260 ng/mL
- Tmax ([2]; male, human, plasma, oral, 50 mg, tmax, Day 0, 50 mg all, n = 16, median (minimum–maximum)): 2 h
- Tmax ([2]; male, human, plasma, oral, 50 mg, tmax, Day 0, 50 mg not pre-dosed, n = 8, median (minimum–maximum)): 3 h
- Tmax ([2]; male, human, plasma, oral, 50 mg, tmax, Day 0, 50 mg pre-dosed, n = 8, median (minimum–maximum)): 2 h
- Tmax ([2]; male, human, plasma, oral, median tmax, range over groups, Day 0): 2 to 3 h
- accumulation factor for multiple daily dosing ([2]; multiple once-daily dosing): approximately 2
- dose dependence of plasma pharmacokinetics ([2]; repeated oral 30 to 50 mg, fasted): dose-proportional
